ChEMBL document CHEMBL2203146, “Search for anticonvulsant and analgesic active derivatives of dihydrofuran-2(3H)-one” (Bioorg Med Chem, 2012)
Active and inactive are the calls of the source.

Legend:
[1] = system: Mus musculus; assay: Anticonvulsant activity in albino CF1 mouse assessed as protection against subcutaneous metrazol-induced seizures at 30 to 300 mg/kg, ip after 0.5 to 4 hrs; assay type: functional, organism-based
Outline: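 CF No. 1 male mice dosed ip at 30, 100 or 300 mg/kg (saline or 0.5% methylcellulose), then given pentetrazole 85 mg/kg sc as 0.5% solution in posterior midline. Watched 30 min. Protection means no threshold seizure (single clonic spasm episode of at least 5 s). Expressed as protected/tested.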

[2] = system: Mus musculus; assay: Neurotoxicity in albino CF1 mouse assessed as minimal motor impairment at 300 mg/kg, ip after 4 hrs by rotorod test; assay type: toxicity, organism-based; parameters: dose 300 mg/kg, route intraperitoneal; conditions: in vivo
Outline: (§1)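 Rotarod in male CF No. 1 mice after ip dosing (30, 100, 300 mg/kg; saline or 0.5% methylcellulose) at 15–240 min. Knurled plastic rod, 1-inch diameter, 6 rpm. Toxicity means failing to stay on for 1 min on three successive attempts. Recorded as toxic/tested.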

[3] = system: Mus musculus; assay: Neurotoxicity in albino CF1 mouse assessed as minimal motor impairment at 300 mg/kg, ip after 0.5 hr by rotorod test; assay type: toxicity, organism-based; parameters: dose 300 mg/kg, route intraperitoneal; conditions: in vivo; outline: as §1
[4] = system: Mus musculus; assay: Neurotoxicity in albino CF1 mouse assessed as minimal motor impairment at 100 mg/kg, ip after 4 hrs by rotorod test; assay type: toxicity, organism-based; parameters: dose 100 mg/kg, route intraperitoneal; conditions: in vivo; outline: as §1
[5] = system: Mus musculus; assay: Neurotoxicity in albino CF1 mouse assessed as minimal motor impairment at 100 mg/kg, ip after 1 hr by rotorod test; assay type: toxicity, organism-based; parameters: dose 100 mg/kg, route intraperitoneal; conditions: in vivo; outline: as §1
[6] = system: Mus musculus; assay: Neurotoxicity in albino CF1 mouse assessed as minimal motor impairment at 100 mg/kg, ip after 0.5 hr by rotorod test; assay type: toxicity, organism-based; parameters: dose 100 mg/kg, route intraperitoneal; conditions: in vivo; outline: as §1
[7] = system: Mus musculus; assay: Neurotoxicity in albino CF1 mouse assessed as minimal motor impairment at 100 mg/kg, ip after 0.25 hr by rotorod test; assay type: toxicity, organism-based; parameters: dose 100 mg/kg, route intraperitoneal; conditions: in vivo; outline: as §1
[8] = system: Mus musculus; assay: Anticonvulsant activity in albino CF1 mouse assessed as protection against maximal electroshock-induced seizures at 300 mg/kg, ip after 4 hrs; assay type: functional, organism-based; parameters: dose 300 mg/kg
Outline: (§2)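 Male albino CF No. 1 mice (18–25 g) dosed ip at 30, 100 and 300 mg/kg in saline or 0.5% methylcellulose, tested 15, 30, 60 and 240 min after dosing. Maximal electroshock seizures elicited with 60-cycle alternating current. Scored as animals protected/animals tested, small qualitative groups.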

[9] = system: Mus musculus; assay: Anticonvulsant activity in albino CF1 mouse assessed as protection against maximal electroshock-induced seizures at 300 mg/kg, ip after 0.5 hr; assay type: functional, organism-based; parameters: dose 300 mg/kg; outline: as §2
[10] = system: Mus musculus; assay: Anticonvulsant activity in albino CF1 mouse assessed as protection against maximal electroshock-induced seizures at 100 mg/kg, ip after 4 hrs; assay type: functional, organism-based; parameters: dose 100 mg/kg; outline: as §2
[11] = system: Mus musculus; assay: Anticonvulsant activity in albino CF1 mouse assessed as protection against maximal electroshock-induced seizures at 100 mg/kg, ip after 1 hr; assay type: functional, organism-based; parameters: dose 100 mg/kg; outline: as §2
[12] = system: Mus musculus; assay: Anticonvulsant activity in albino CF1 mouse assessed as protection against maximal electroshock-induced seizures at 100 mg/kg, ip after 0.5 hr; assay type: functional, organism-based; parameters: dose 100 mg/kg; outline: as §2
[13] = system: Mus musculus; assay: Anticonvulsant activity in albino CF1 mouse assessed as protection against maximal electroshock-induced seizures at 100 mg/kg, ip after 0.25 hr; assay type: functional, organism-based; parameters: dose 100 mg/kg; outline: as §2
[14] = system: Mus musculus; assay: Anticonvulsant activity in albino CF1 mouse assessed as protection against 6 Hz psychomotor seizure at 100 mg/kg, ip after 4 hrs by minimal clonic seizure test; assay type: functional, organism-based; parameters: dose 100 mg/kg
Outline: (§3)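 Male albino CF No. 1 mice, 18–25 g. Compound dissolved in saline or suspended in 0.5% methylcellulose and given ip beforehand. Corneal stimulation with 0.2 ms monopolar rectangular pulses at 6 Hz for 3 s from a constant-current device. Mice restrained during stimulation, then released and observed for the minimal clonic seizure and automatistic behaviour.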

[15] = system: Mus musculus; assay: […] activity in ip dosed albino CF1 mouse assessed as inhibition of phenylbenzoquinone-induced writhing administered after 30 mins prior challenge; assay type: functional
Outline: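 Male Albino Swiss (CD-1) mice, 6-8 per dose. Compound given ip in 0.5% methylcellulose. 30 min later, 0.25 ml of 0.02% phenylbenzoquinone injected. After 5 min, writhes counted over 10 min. % effect = (vehicle mean − drug mean)/vehicle mean × 100. ED50 derived; Student's t-test.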

[16] = system: Mus musculus; assay: Anticonvulsant activity in albino CF1 mouse assessed as protection against 6 Hz psychomotor seizure at 100 mg/kg, ip after 2 hrs by minimal clonic seizure test; assay type: functional, organism-based; parameters: dose 100 mg/kg; outline: as §3
[17] = system: Mus musculus; assay: Anticonvulsant activity in albino CF1 mouse assessed as protection against 6 Hz psychomotor seizure at 100 mg/kg, ip after 1 hr by minimal clonic seizure test; assay type: functional, organism-based; parameters: dose 100 mg/kg; outline: as §3
[18] = system: Mus musculus; assay: Anticonvulsant activity in albino CF1 mouse assessed as protection against 6 Hz psychomotor seizure at 100 mg/kg, ip after 0.5 hr by minimal clonic seizure test; assay type: functional, organism-based; parameters: dose 100 mg/kg; outline: as §3
[19] = system: Mus musculus; assay: Anticonvulsant activity in albino CF1 mouse assessed as protection against 6 Hz psychomotor seizure at 100 mg/kg, ip after 0.25 hr by minimal clonic seizure test; assay type: functional, organism-based; parameters: dose 100 mg/kg; outline: as §3
[20] = system: Mus musculus; assay: Neurotoxicity in albino CF1 mouse assessed as minimal motor impairment at 30 mg/kg, ip after 0.5 hr by rotorod test; assay type: toxicity, organism-based; parameters: dose 30 mg/kg, route intraperitoneal; conditions: in vivo
Outline: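 Male albino CF No. 1 mice, compound ip in saline or 0.5% methylcellulose. Rotarod: 1-inch knurled rod at 6 rpm. Toxicity is failure to stay on the rod for 1 min on three successive attempts. Expressed as toxic/tested.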

[21] = system: Mus musculus; assay: Anticonvulsant activity in albino CF1 mouse assessed as protection against maximal electroshock-induced seizures at 30 mg/kg, ip after 0.5 hr; assay type: functional, organism-based; parameters: dose 30 mg/kg
Outline: (§4)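 Male albino CF No. 1 mice, 18–25 g. Compound in saline or 0.5% methylcellulose, ip. Seizures elicited by 60-cycle alternating current maximal electroshock. Result expressed as animals protected/animals tested.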

[22] = system: Mus musculus; assay: Anticonvulsant activity in albino CF1 mouse assessed as protection against maximal electroshock-induced seizures at 30 mg/kg, ip after 4 hrs; assay type: functional, organism-based; parameters: dose 30 mg/kg; outline: as §4
[23] = system: Mus musculus; assay: Anesthetic activity in […] assessed as latency in response to thermal stimuli administered as 2% solution, sc measured after 15 mins by modified tail immersion test; assay type: functional, albino CF1
[24] = system: Mus musculus; assay: Anesthetic activity in albino CF1 mouse assessed as latency in response to thermal stimuli administered as 1% solution, sc measured after 15 mins by modified tail immersion test; assay type: functional
Outline: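 Male Albino Swiss (CD-1) mice, 6-8 per group, tested at 1% and 2% compound concentration. Tail distal 3 cm immersed in water at 50 ± 0.5 °C 15 min after treatment. Tail-withdrawal latency recorded with a 20 s cutoff. Value is % difference in latency vs vehicle-treated mice. Mean ± SEM, Student's t-test.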

[25] = system: Mus musculus; assay: Analgesic activity in albino CF1 mouse assessed as inhibition of heat-induced paw licking or jumping behaviour administered after 30 mins prior heat challenge by hot plate method; assay type: functional

SMILES | Activity [1] | Activity [2] | Activity [3] | Activity [4] | Activity [5] | Activity [6] | Activity [7] | Activity [8] | Activity [9] | Activity [10] | Activity [11] | Activity [12] | Activity [13] | ED50 [15] | also measured
C/C(NCc1ccccc1)=C1\CCOC1=O | inactive | Non-toxic | Non-toxic | Non-toxic | Non-toxic | Non-toxic | Non-toxic | inactive | Active | inactive | inactive | inactive | inactive |  | 
NC(=O)c1ccccc1OC1CCOC1=O (racemic) | inactive | Non-toxic | Non-toxic | Non-toxic |  | Non-toxic |  | inactive | inactive | inactive |  | inactive |  | 7.9 mg/kg | Activity [14]: inactive; Activity [16]: inactive; Activity [17]: inactive; Activity [18]: inactive; Activity [19]: inactive
O=C1OCCC1N1CCC(Cc2ccccc2)CC1 (racemic) | inactive | Toxic | Toxic | Non-toxic | Non-toxic | Non-toxic | Non-toxic | inactive | Active | inactive | inactive | inactive | inactive |  | 
Cl.O=C1OCCC1NC1CCCCC1 (racemic) | inactive | Non-toxic | Non-toxic | Non-toxic |  | Non-toxic |  | inactive | inactive | inactive |  | inactive |  |  | Activity [14]: inactive; Activity [16]: Active; Activity [17]: inactive; Activity [18]: inactive; Activity [19]: inactive; Activity [20]: Toxic; Activity [21]: inactive; Activity [22]: inactive
O=C1OCCC1N1CCN(c2ccccc2)CC1 (racemic) | inactive | Non-toxic | Toxic | Non-toxic | Non-toxic | Toxic | Non-toxic | inactive | Active | inactive | inactive | inactive | inactive | 2.4 mg/kg | Activity [23]: 146%; Activity [24]: 102%; ED50 [25]: 4 mg/kg
COc1ccccc1N1CCN(C2CCOC2=O)CC1 (racemic) | inactive | Non-toxic | Toxic | Non-toxic | Non-toxic | Non-toxic | Non-toxic | inactive | Active | inactive | inactive | inactive | inactive | 0.3 mg/kg | Activity [23]: 152%; Activity [24]: 97%; ED50 [25]: 0.7 mg/kg
COc1ccc(CCN/C(C)=C2/CCOC2=O)cc1OC | inactive | Non-toxic | Non-toxic | Non-toxic | Non-toxic | Non-toxic | Non-toxic | inactive | Active | inactive | inactive | inactive | inactive |  | 
